Measurements as given in ChEMBL document CHEMBL1139220, “Structure-activity relationship study of prion inhibition by 2-aminopyridine-3,5-dicarbonitrile-based compounds: parallel synthesis, bioactivity, and in vitro pharmacokinetics” (J Med Chem, 2007).
≈ marks a conversion by molar mass, not a printed value. Calls of active or inactive are those of the source. The rule behind the calls is not given here.

What was measured:
ScN2a [1] = assay: Cytotoxicity against ScN2a cells; type: functional; settings: Mus musculus, read-out: LD50 (the source's name)
Summary of the method: (§1)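 Scrapie-infected mouse neuroblastoma ScN2a cells, seeded at about 40 000 cells/well, were exposed to compound for 5 days at 37 °C; concentrations up to 25 µM, final DMSO ≤0.25%. Viability was read first with calcein-AM (ex/em 492/525 nm). The same wells were then lysed, Benzonase-treated, digested with proteinase K (1 h, 37 °C), PTA-precipitated and assayed for PrP 27-30 by direct ELISA (D18 antibody, AP/pNPP). Triplicate, three independent experiments.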

ScN2a [2] = assay: Reduction of PrPSC accumulation in ScN2a cells; type: functional, cell-based; settings: Mus musculus; summary of the method: as §1
[3] = Solubility in phosphate buffer at pH 6.5 at 500 uM; type: physicochemical
ScN2a [4] = assay: Reduction of PrPSC accumulation in ScN2a cells upto 25 uM; type: functional, cell-based; settings: Mus musculus; summary of the method: as §1
Adenosine receptor A1 = target: T1, Adenosine receptor A1 (Homo sapiens, UniProt P30542); assay: Inhibitory constant aganist human adenosine A1 receptor
T1 sequence (P30542 whole entry): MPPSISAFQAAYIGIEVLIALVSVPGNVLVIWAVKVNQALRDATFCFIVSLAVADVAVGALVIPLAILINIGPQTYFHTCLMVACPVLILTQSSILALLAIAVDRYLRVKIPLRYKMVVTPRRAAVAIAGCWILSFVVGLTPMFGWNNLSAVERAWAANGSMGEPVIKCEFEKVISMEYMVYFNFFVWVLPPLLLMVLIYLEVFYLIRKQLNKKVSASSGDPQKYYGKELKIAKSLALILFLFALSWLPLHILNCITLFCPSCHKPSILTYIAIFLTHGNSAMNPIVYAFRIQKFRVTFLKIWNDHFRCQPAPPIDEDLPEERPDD

[5] = target: T2, Adenosine receptor A3 (Homo sapiens) (UniProt P0DMS8); assay: Inhibition of human adenosine A3 receptor ar 5 uM realtive to IB-MECA
T2 sequence (whole entry): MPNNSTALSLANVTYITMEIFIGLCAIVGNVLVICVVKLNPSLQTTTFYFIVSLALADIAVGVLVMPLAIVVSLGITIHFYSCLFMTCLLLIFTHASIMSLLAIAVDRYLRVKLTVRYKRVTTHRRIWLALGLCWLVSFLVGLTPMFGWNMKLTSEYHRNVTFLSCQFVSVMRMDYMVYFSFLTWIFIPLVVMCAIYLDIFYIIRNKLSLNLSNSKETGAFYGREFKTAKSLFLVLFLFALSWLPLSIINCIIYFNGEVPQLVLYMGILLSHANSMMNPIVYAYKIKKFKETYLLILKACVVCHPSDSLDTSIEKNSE
Summary of the method: (§2)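 Human adenosine receptor subtypes hA1, hA2a and hA3 were tested with compound at 5 µM. Inhibition is expressed relative to a selective reference also used at 5 µM, taken as 100%: DPCPX for hA1, NECA for hA2a, IB-MECA for hA3.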

[6] = target: T3, Adenosine receptor A1 (Homo sapiens) (UniProt P30542); assay: Inhibition of human adenosine A1 receptor at 5 uM relative to DPCPX; summary of the method: as §2
T3 sequence (whole entry): T1 sequence (P30542 whole entry)

[7] = target: Adenosine receptor A2a (Homo sapiens) (UniProt P29274); assay: Inhibition of human adenosine A2a receptor at 5 uM relative to NECA; summary of the method: as §2
Sequence of Adenosine receptor A2a (Homo sapiens) (P29274 whole entry): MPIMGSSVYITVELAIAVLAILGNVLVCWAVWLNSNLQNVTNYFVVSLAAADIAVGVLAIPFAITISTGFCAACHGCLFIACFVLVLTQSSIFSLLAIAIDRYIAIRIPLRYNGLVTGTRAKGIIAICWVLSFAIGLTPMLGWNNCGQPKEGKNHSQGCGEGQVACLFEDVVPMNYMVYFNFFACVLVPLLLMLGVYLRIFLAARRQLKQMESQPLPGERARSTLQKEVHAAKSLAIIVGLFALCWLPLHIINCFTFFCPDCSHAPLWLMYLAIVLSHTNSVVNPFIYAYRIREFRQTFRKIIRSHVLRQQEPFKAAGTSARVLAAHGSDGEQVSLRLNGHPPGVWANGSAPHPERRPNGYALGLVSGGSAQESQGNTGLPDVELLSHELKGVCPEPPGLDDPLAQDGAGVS

Compound	CC50 (ScN2a [1])	EC50 (ScN2a [2])	solubility at 500 µM [3]	further results
N#Cc1c(N)nc(SCCCN2CCCCC2)c(C#N)c1-c1ccco1	> 25 µM	6 µM	> 400 µM	–
CCN(CC)CCSc1nc(N)c(C#N)c(-c2ccc(Cl)cc2)c1C#N	> 25 µM	7.5 µM	200 µM (≈ 77.2 µg/mL)	–
CCN(CC)CCCC(C)Nc1c2ccc(Cl)cc2nc2ccc(OC)cc12 (stereo not drawn) [QUINACRINE]	7.8 µM	0.8 µM	–	–
CCN(CC)CCSc1nc(N)c(C#N)c(-c2cccc(Cl)c2Cl)c1C#N	> 25 µM	4.5 µM	200 µM (≈ 84.1 µg/mL)	–
CN(CCSc1nc(N)c(C#N)c(-c2ccco2)c1C#N)Cc1ccccc1	> 25 µM	–	–	Activity (ScN2a [4]): inactive
CN(Cc1cnc2nc(N)nc(N)c2n1)c1ccc(C(=O)N[C@@H](CCC(=O)O)C(=O)O)cc1 [METHOTREXATE]	–	–	> 400 µM	–
N#Cc1c(N)nc(Sc2ccccc2N)c(C#N)c1-c1ccco1	> 80 µM	80 µM	–	–
N#Cc1c(N)nc(SCc2ccccc2)c(C#N)c1-c1cccs1	> 25 µM	–	–	Activity (ScN2a [4]): inactive
N#Cc1c(N)nc(SCc2ncc[nH]2)c(C#N)c1-c1ccccc1	–	> 25 µM	–	–
CCN(CC)CCSc1nc(N)c(C#N)c(-c2ccco2)c1C#N	> 25 µM	8.8 µM	> 400 µM	–
N#Cc1c(N)nc(SCC(N)=O)c(C#N)c1-c1ccco1	> 25 µM	–	–	Activity (ScN2a [4]): inactive
CCN(CC)CCSc1nc(N)c(C#N)c(-c2cccc(Cl)c2)c1C#N	> 25 µM	5.3 µM	–	–
CN(C)CCCSc1nc(N)c(C#N)c(-c2ccco2)c1C#N	> 25 µM	10.2 µM	> 400 µM	–
CCN(CC)CCSc1nc(N)c(C#N)c(-c2ccc(Br)cc2)c1C#N	> 25 µM	6.1 µM	200 µM (≈ 86.1 µg/mL)	–
CCN(CC)CCSc1nc(N)c(C#N)c(-c2cc(Cl)cc(Cl)c2)c1C#N	> 25 µM	2.2 µM	–	–
COc1ccc(-c2c(C#N)c(N)nc(SCc3ncc[nH]3)c2C#N)cc1	–	> 25 µM	–	–
CC(C)N(CCSc1nc(N)c(C#N)c(-c2ccco2)c1C#N)C(C)C	> 25 µM	13.4 µM	–	–
N#Cc1c(N)nc(SCCN2CCOCC2)c(C#N)c1-c1ccco1	> 25 µM	–	–	Activity (ScN2a [4]): inactive
N#Cc1c(N)nc(SCCN2CCCC2)c(C#N)c1-c1ccco1	> 25 µM	10.6 µM	200 µM (≈ 67.9 µg/mL)	–
N#Cc1c(N)nc(SCCN2CCCCC2)c(C#N)c1-c1ccco1	> 25 µM	8.1 µM	> 400 µM	–
CN(C)CCCN1c2ccccc2Sc2ccc(Cl)cc21 [CHLORPROMAZINE]	–	–	> 400 µM	–
CCN(CC)CCSc1nc(N)c(C#N)c(-c2ccccc2Cl)c1C#N	> 25 µM	5.5 µM	> 400 µM	Ki (Adenosine receptor A1): 0.59 µM; inhibition [5]: 77%; inhibition [6]: 95%; inhibition [7]: 62%
CCN(CC)CCSc1nc(N)c(C#N)c(-c2ccc(Cl)c(Cl)c2)c1C#N	> 25 µM	7.2 µM	200 µM (≈ 84.1 µg/mL)	–
CCCCN(CCCC)CCSc1nc(N)c(C#N)c(-c2ccco2)c1C#N	> 25 µM	–	–	Activity (ScN2a [4]): inactive
CNC(=O)[C@H]1O[C@@H](n2cnc3c(NCc4cccc(I)c4)ncnc32)[C@H](O)[C@@H]1O [IB-MECA]	–	> 25 µM	–	–
CCCn1c(=O)c2[nH]c(C3CCCC3)nc2n(CCC)c1=O [1,3-DIPROPYL-8-CYCLOPENTYLXANTHINE [DPCPX]]	–	> 25 µM	–	–
N#Cc1c(N)nc2sc(C(=O)c3ccccc3[N+](=O)[O-])c(N)c2c1-c1ccco1	> 25 µM	10.9 µM	–	–
CN(C)CCSc1nc(N)c(C#N)c(-c2ccco2)c1C#N	> 25 µM	13.9 µM	–	–
CCN(CC)CCSc1nc(N)c(C#N)c(-c2cccc(Br)c2)c1C#N	> 25 µM	4.3 µM	–	–
N#Cc1c(N)nc(SCCCN)c(C#N)c1-c1ccco1	> 25 µM	–	–	Activity (ScN2a [4]): inactive
